Here are results for one substance from article PMC10404122 (Drug Design, Development and Therapy, 2023).

A short description of data set [1]: Population pharmacokinetic model. It counts as in vivo, human. The following applies: ICU patients, iv, 304 samples from 108 patients, two-compartment model. Put shortly: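 NONMEM fit with FOCE with interaction. One- vs two-compartment chosen by goodness-of-fit plots. Covariates tested: sex, age, weight, ALB, Scr, Cockcroft-Gault Ccr, CKD-EPI eGFR, CRRT, APACHE II. Forward inclusion at P < 0.05 (ΔOFV −3.84), backward elimination at P < 0.001 (ΔOFV −10.828). Robustness checked with 1000 bootstrap resamples (median, 2.5–97.5 percentiles). VPC, NPDE and external-set MPE/RMSE also run.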

Data set [2] can be described thus: Stability of plasma samples. It counts as in vitro ADME. The following applies: human plasma (EDTA), −20 °C, HPLC-MS/MS of A2-2.
The conditions of data set [3]: cited from earlier work.
The conditions of data set [4]: cited from earlier work. The source holds these as a separate data set.
For data set [5] the following is noted: plasma concentration; cited from earlier work.

As for teicoplanin, in data set [1], the “Q, inter-compartmental clearance, final model estimate” value is recorded as 3.08 L/h; the “Vc, volume of the central compartment, final model estimate” value is 14.4 L; the “Vp, volume of the peripheral compartment, final model estimate” value was 51.6 L. The “time for which plasma samples were found to be stable” value in data set [2] was “at least 41 days”. For the same substance, the “patients in whom the standard dosing regimen was insufficient to achieve 10 mg/L” value in data set [3] (400 mg q12h×3, 400 mg qd, within the initial three days) is recorded as “more than 50%”. Also, the elimination half-life in data set [3] is 169 h. For the same substance, in data set [4], the “plasma protein binding rate” value is “over 90%”. Moreover, the “concentration inducing adverse effects: thrombocytopenia” value in data set [5] is no less than 40000 ng/mL.
